According to ChEMBL document CHEMBL4414663, “Pyrazole-4-Carboxamide (YW2065): A Therapeutic Candidate for Colorectal Cancer via Dual Activities of Wnt/β-Catenin Signaling Inhibition and AMP-Activated Protein Kinase (AMPK) Activation” (J Med Chem, 2019):
Active and inactive are the calls of the source. No cut-off for these calls is given here.

Experiments:
[1] = target: Ribosomal protein S6 kinase alpha-3 (Homo sapiens) (UniProt P51812); test: Inhibition of RPS6KA3 (unknown origin) at 1000 nM relative to control
In short: (§1)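 Single-concentration screen at 1000 nM against a 273-kinase panel, reported as percent inhibition.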

[2] = species on record: Homo sapiens; test: Inhibition of Wnt/beta-Catenin signaling in human SW620 cells assessed as reduction in S100A4 mRNA expression at 10 uM incubated for 24 hrs by real-time PCR analysis; assay type: cell-based
In short: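 SW620 cells (RPMI 1640, 10% FBS) in 6-well plates, incubated 24 h, then treated with compound at several concentrations, three replicates each, for 24 h. Total RNA isolated with Trizol/phenol-chloroform; 2 µg reverse transcribed; Wnt target gene mRNA quantified by PCR.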

[3] = target: AMP-activated protein kinase, AMPK (Homo sapiens) (UniProt P54646+O43741+P54619+Q9UGJ0+Q9Y478+Q13131+Q9UGI9); test: Activation of AMPK in human SW620 cells assessed as increase in ACC phosphorylation incubated for 24 hrs by Western blot analysis; assay type: cell-based
In short: (§2)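 SW620 cells in RPMI 1640 with 10% FBS, treated over a concentration range. Lysed in RIPA with protease inhibitors, 20 µL of 2 mg/mL protein run on 7.5% SDS-PAGE, transferred to nitrocellulose, blocked in 5% BSA. Rabbit primaries (Axin-1, ACC, pACC, AMPK, pAMPK at 1:1,000; β-actin 1:2,000) overnight at 4 °C, HRP secondary 1:8000 for 2 h, ECL.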

[4] = Toxicity in C57BL/6 mouse assessed as effect on AST level at 100 mg/kg/day, ip for 21 days; assay type: organism-based; details: in vivo, 504 h
[5] = Tmax in C57BL/6J mouse at 5 mg/kg, po by UPLC-MS analysis; assay type: ADME, organism-based; details: in vivo
In short: (§3)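 Male C57BL/6J mice, 2–3 months old, 23–26 g. Single 5 mg/kg dose in 5% Kolliphor in saline, IV (n = 3) or oral gavage (n = 5). Tail-vein blood taken at 0.25, 0.5, 1, 4, 8 and 12 h and centrifuged to plasma. Analysed by LC-MS/MS (QTRAP 4000, C18 column); parameters from non-compartmental analysis.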

[6] = test system: SW-620; test: Induction of apoptosis in human SW620 cells assessed as necrotic cells level at 3 uM incubated for 48 hrs by AAD-7 and FITC-annexin-V staining based flow cytometry (reference value: 0.027%); assay type: functional
[7] = test system: SW-620; test: Antitumor activity against human SW620 cells xenografted in nude mouse assessed as reduction in tumor volume at 10 mg/kg, ip QD for 32 consecutive days; assay type: functional, organism-based
In short: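 Six-week-old nude mice injected subcutaneously with 2×10^6 SW620 cells. Randomised at mean tumor volume 100–200 mm³ (n=6/group). Given 10 or 50 mg/kg ip daily for 32 consecutive days; vehicle 10% DMSO, 10% Kolliphor, 80% saline. Tumor volume measured every other day. Tumors weighed after euthanasia at day 32. t test against vehicle.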

[8] = target: Serine/threonine-protein kinase PAK 3 (Homo sapiens) (UniProt O75914); test: Inhibition of PAK3 (unknown origin) at 1000 nM relative to control; in short: as §1
[9] = test system: SW-620; test: Growth inhibition of human SW620 cells incubated for 72 hrs by Cell-titer-fluor reagent based assay; assay type: functional; details: SW-620, 72 h
In short: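 SW620 cells, parental, overexpressing β-catenin S33Y, or with Axin-1 knocked down by lentiviral shRNA. Treated with compound or vehicle for 72 h.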

[10] = test system: SW-620; test: Induction of apoptosis in human SW620 cells assessed as viable cells level at 10 uM incubated for 48 hrs by AAD-7 and FITC-annexin-V staining based flow cytometry (reference value: 73.8%); assay type: functional
[11] = Toxicity in C57BL/6 mouse assessed as effect on total protein level at 100 mg/kg/day, ip for 21 days; assay type: organism-based; details: in vivo, 504 h
[12] = test system: SW-620; test: Induction of apoptosis in human SW620 cells assessed as late apoptotic cells level at 1 uM incubated for 48 hrs by AAD-7 and FITC-annexin-V staining based flow cytometry (reference value: 7.6%); assay type: functional
[13] = Inhibition of Wnt/beta-Catenin signaling in human SW620 cells incubated for 24 hrs by TCF/LEF dual-luciferase reporter assay; assay type: cell-based; details: SW-620, 24 h
In short: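 SW480 or SW620 cells seeded at 200,000/well and transiently transfected 24 h later with TOPflash firefly luciferase plus pRLTK-Renilla using lipofectamine 2000. After 16 h the medium was replaced with compound at a range of concentrations, three replicates each. Dual firefly/Renilla luciferase read 24 h later.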

[14] = Oral bioavailability in C57BL/6J mouse at 5 mg/kg by UPLC-MS analysis; assay type: ADME, organism-based; details: in vivo; in short: as §3
[15] = test system: SW-620; test: Induction of Axin-1 protein expression in human SW620 cells by Western blot analysis; assay type: functional, cell-based; in short: as §2
[16] = test system: HT-29; test: Inhibition of colony formation in human HT-29 cells incubated for 14 days by crystal violet staining based assay; assay type: functional, cell-based
In short: (§4)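 SW480, SW620 or HT29 cells seeded at 300/well in 3 mL medium in 6-well plates with a concentration series of compound. After 14 days, fixed in 4% formaldehyde and stained with 0.5% crystal violet in 25% aqueous MeOH; colonies photographed.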

[17] = test system: Mus musculus; test: Inhibition of Wnt/beta-Catenin signaling in nude mouse xenografted with human SW620 cells assessed as reduction in Axin-2 mRNA expression at 50 mg/kg, ip QD for 32 consecutive days by RT-PCR analysis; assay type: organism-based; details: in vivo
In short: (§5)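 Six-week-old nude mice implanted subcutaneously in the right flank with 2×10^6 SW620 cells. Randomized at mean tumor volume 100–200 mm³, n = 6/group. Dosed IP once daily for 32 days at 10 or 50 mg/kg, or vehicle (10% DMSO, 10% Kolliphor, 80% saline). Tumors collected at day 32; Axin-2, MMP-7 and S100A4 expression measured by RT-PCR.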

[18] = test system: SW480; test: Inhibition of colony formation in human SW480 cells incubated for 14 days by crystal violet staining based assay; assay type: functional, cell-based; in short: as §4
[19] = test system: Mus musculus; test: Inhibition of Wnt/beta-Catenin signaling in nude mouse xenografted with human SW620 cells assessed as reduction in S100A4 mRNA expression at 50 mg/kg, ip QD for 32 consecutive days by RT-PCR analysis; assay type: organism-based; details: in vivo; in short: as §5
[20] = test system: Mus musculus; test: Activation of AMPK in nude mouse xenografted with human SW620 cells assessed as increase in ACC phosphorylation at 50 mg/kg, ip QD for 32 consecutive days by Western blot analysis; assay type: functional, organism-based
In short: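 Nude mice carried subcutaneous SW620 xenografts (2×10^6 cells, right flank). Dosing began once mean tumor volume reached 100–200 mm³: 50 mg/kg ip once daily for 32 days, vehicle 10% DMSO/10% Kolliphor/80% saline. Tumors taken at day 32 and lysed in RIPA with protease inhibitors. Western blot with 20 µL of 2 mg/mL lysate on 7.5% SDS-PAGE, probed for pAMPK/AMPK or pACC/ACC, ECL detection.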

[21] = Toxicity in C57BL/6 mouse assessed as effect on BUN level at 100 mg/kg/day, ip for 21 days; assay type: organism-based; details: in vivo, 504 h
[22] = target: Maternal embryonic leucine zipper kinase (Homo sapiens) (UniProt Q14680); test: Inhibition of MELK (unknown origin) at 1000 nM relative to control; in short: as §1
Chain of Maternal embryonic leucine zipper kinase (Homo sapiens) (Q14680 whole entry, looked up): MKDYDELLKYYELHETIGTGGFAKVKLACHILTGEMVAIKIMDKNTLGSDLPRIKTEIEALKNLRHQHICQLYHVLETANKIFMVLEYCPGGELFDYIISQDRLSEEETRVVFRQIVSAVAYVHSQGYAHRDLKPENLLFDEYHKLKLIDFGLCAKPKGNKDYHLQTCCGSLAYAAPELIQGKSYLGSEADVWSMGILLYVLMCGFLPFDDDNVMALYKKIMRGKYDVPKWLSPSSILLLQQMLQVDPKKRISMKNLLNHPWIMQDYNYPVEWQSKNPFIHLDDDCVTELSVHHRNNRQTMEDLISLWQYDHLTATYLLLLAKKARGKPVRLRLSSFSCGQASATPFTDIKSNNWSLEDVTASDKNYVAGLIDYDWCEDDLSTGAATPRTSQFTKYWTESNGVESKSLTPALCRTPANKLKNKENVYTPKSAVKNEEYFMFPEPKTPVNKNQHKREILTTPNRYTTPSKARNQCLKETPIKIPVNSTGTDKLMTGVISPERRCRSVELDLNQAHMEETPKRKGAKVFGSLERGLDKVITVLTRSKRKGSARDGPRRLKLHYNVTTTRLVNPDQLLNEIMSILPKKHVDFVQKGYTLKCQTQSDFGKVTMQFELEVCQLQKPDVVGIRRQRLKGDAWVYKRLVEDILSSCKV

Chain of Serine/threonine-protein kinase PAK 3 (Homo sapiens) (O75914 whole entry, looked up): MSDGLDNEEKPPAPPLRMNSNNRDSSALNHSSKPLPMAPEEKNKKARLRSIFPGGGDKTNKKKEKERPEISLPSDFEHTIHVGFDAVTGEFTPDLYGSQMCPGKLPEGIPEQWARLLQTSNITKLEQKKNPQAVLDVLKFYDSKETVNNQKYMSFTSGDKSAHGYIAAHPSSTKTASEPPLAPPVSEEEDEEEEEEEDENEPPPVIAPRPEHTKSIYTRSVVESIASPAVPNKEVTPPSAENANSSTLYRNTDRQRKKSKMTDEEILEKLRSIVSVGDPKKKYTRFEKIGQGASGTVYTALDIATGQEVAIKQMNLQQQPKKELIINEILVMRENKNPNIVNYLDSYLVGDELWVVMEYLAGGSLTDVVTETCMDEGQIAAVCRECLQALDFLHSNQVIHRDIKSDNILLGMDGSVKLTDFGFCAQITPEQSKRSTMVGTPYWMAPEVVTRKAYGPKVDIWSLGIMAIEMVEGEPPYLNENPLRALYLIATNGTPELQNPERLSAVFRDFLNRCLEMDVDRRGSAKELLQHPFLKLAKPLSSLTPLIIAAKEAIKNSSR
Chain of Ribosomal protein S6 kinase alpha-3 (Homo sapiens) (P51812 whole entry): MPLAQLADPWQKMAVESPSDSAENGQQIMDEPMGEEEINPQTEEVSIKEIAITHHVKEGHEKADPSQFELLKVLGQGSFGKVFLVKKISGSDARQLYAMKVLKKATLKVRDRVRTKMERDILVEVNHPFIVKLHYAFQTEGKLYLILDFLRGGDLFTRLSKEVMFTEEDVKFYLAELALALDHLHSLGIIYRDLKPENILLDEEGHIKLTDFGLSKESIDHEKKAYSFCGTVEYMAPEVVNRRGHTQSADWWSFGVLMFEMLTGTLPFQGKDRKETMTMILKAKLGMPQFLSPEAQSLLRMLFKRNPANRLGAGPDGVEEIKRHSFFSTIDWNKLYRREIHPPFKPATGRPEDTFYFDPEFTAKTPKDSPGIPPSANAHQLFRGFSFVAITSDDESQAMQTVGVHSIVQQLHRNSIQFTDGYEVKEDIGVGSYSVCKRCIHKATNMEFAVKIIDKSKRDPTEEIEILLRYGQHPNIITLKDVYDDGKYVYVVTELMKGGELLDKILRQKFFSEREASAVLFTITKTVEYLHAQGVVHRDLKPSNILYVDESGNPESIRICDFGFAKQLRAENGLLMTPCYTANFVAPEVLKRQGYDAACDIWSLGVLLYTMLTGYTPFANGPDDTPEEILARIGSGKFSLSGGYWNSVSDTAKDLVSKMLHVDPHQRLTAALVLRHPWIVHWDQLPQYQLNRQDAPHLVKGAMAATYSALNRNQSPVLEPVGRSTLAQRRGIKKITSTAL

Question: Which inhibition [1] does the source give for `Cc1c(C(=O)Nc2ccc3ccccc3n2)cnn1-c1ccccc1Br` here?
Answer: The inhibition was 39%.

Question: What about the inhibition [2] of the same molecule?
Answer: The inhibition was “Active”.

Question: And the Activity [3]?
Answer: The Activity was “Dose-dependent effect”.

Question: And the Activity [4]?
Answer: The Activity was “Non-Toxic”.

Question: What about the Tmax [5] of the same molecule?
Answer: Its Tmax is 18 min.

Question: And the Activity [6]?
Answer: Its Activity is 0.048%.

Question: What about the Activity [7] of the same molecule?
Answer: The Activity was “Active”.

Question: And the inhibition [8]?
Answer: Its inhibition is “Active”.

Question: And the IC50 [9]?
Answer: The IC50 was 11.6 nM.

Question: What about the Activity [10] of the same molecule?
Answer: The Activity was 22.1%.

Question: What about the Activity [11] of the same molecule?
Answer: The Activity was “Non-Toxic”.

Question: And the Activity [12]?
Answer: Its Activity is 9.43%.

Question: What about the IC50 [13] of the same molecule?
Answer: The IC50 was 0.194 nM.

Question: And the bioavailability [14]?
Answer: Its bioavailability is 22.9%.

Question: What about the Activity [15] of the same molecule?
Answer: The Activity was “Dose-dependent effect”.

Question: What about the inhibition [16] of the same molecule?
Answer: Its inhibition is “Dose-dependent effect”.

Question: And the “inhibition (INH)” value [17]?
Answer: Its value is “Active”.

Question: What about the inhibition [18] of the same molecule?
Answer: The inhibition was “Dose-dependent effect”.

Question: And the “inhibition (INH)” value [19]?
Answer: The value was “Active”.

Question: What about the Activity [20] of the same molecule?
Answer: Its Activity is “Active”.

Question: What about the Activity [21] of the same molecule?
Answer: Its Activity is “Non-Toxic”.

Question: And the inhibition [22]?
Answer: The inhibition was “Active”.
